The source made the active and inactive calls. The rule behind the calls is not given here. Where a SMILES comes first, the peptide text is derived from it. [ ]: non-standard residue; d: D form. pY = N[C@@H](Cc1ccc(OP(=O)(O)O)cc1)C(=O)O
Legend:
Homo sapiens [1] = organism: Homo sapiens; experiment: Inhibition of human plasma alpha-thrombin assessed as spectrozyme TH hydrolysis at 1 to 900 uM preincubated for 10 mins by spectrophotometric analysis relative to control; type: cell-free
In short: (§1)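 Human plasma α-thrombin (5 nM final) with inhibitor (1−900 μM final) in 20 mM Tris-HCl pH 7.4, 100 mM NaCl, 2.5 mM CaCl2, 0.1% PEG8000, PEG20000-coated cuvettes, 10 min. Spectrozyme TH then added (30 μM final). Initial rate from A405 increase. Residual activity fitted by logistic equation with floating Hill slope, Y0, YM to give IC50.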

[2] = (§2) Inhibition of human plasma alpha-thrombin assessed as spectrozyme TH hydrolysis preincubated for 10 mins by spectrophotometric analysis; type: cell-free; in short: as §1
[3] = molecular target: Coagulation factor X (Homo sapiens) (UniProt P00742); experiment: Inhibition of human factor 10a at 365 uM
Prothrombin = Prothrombin (Homo sapiens, UniProt P00734); experiment: Binding affinity to thrombin exosite-2 (unknown origin)
Homo sapiens [4] = organism: Homo sapiens; experiment: as §2; type: cell-free; in short: as §1
Homo sapiens [5] = organism: Homo sapiens; experiment: Binding affinity to human plasma alpha-thrombin exosite-2 using spectrozyme TH as substrate after overnight incubation at 25 degC by spectrophotometric analysis; type: cell-free

Coagulation factor X (Homo sapiens), sequence (P00742 41-179 limits assumed): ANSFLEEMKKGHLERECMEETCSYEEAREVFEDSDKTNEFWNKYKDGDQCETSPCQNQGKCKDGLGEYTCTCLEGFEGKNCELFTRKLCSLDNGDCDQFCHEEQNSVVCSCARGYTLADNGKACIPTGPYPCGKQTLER
Coagulation factor X (Homo sapiens), sequence (P00742 235-488 limits assumed): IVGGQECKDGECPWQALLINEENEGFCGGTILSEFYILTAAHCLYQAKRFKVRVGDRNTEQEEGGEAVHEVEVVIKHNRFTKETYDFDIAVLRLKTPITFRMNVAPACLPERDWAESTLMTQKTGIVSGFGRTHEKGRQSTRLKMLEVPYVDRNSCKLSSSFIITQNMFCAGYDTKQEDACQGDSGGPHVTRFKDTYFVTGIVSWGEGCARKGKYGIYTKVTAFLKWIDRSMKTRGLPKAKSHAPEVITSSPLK

Efficacy (Homo sapiens [1]) | IC50 ([2]; read-out: IC50) | IC50 ([2]; read-out: pIC50 (converted)) | inhibition [3] | K (Prothrombin) | inhibition (Homo sapiens [4]) | K (Homo sapiens [5]) | Compound
91% | 154 µM | 155 µM |  |  |  |  | CCOC(=O)c1c(C)oc2cc(OC)c(OCc3oc4cc(OC)c(OCc5oc6cc(OS(=O)(=O)O)c(OC)cc6c5C(=O)OCC)cc4c3C(=O)OCC)cc12
 | > 500 µM |  | inactive |  |  |  | CCOC(=O)c1c(C)oc2cc(OC)c(OCc3oc4cc(OC)c(OCc5oc6cc(OC)c(OS(=O)(=O)O)cc6c5C(=O)OCCOC)cc4c3C(=O)OCC)cc12
49% | 66 µM | 66.1 µM | inactive |  |  |  | CCOC(=O)c1c(COc2cc3c(C(=O)O)c(C)oc3cc2OC)oc2cc(OC)c(OCc3oc4cc(OC)c(OS(=O)(=O)O)cc4c3C(=O)OCC)cc12
94% | 165 µM | 166 µM | inactive |  |  |  | CCOC(=O)c1c(C)oc2cc(OC)c(OCc3oc4cc(OC)c(OCc5oc6cc(OC)c(OS(=O)(=O)O)cc6c5C(=O)OC(C)(C)C)cc4c3C(=O)OCC)cc12
53% | 31 µM | 30.9 µM |  |  |  |  | C=CCOC(=O)c1c(C)oc2cc(OC)c(OCc3oc4cc(OC)c(OCc5oc6cc(OC)c(OS(=O)(=O)O)cc6c5C(=O)OCC)cc4c3C(=O)OCC)cc12
 | 158 µM | 158 µM |  |  |  |  | CCOC(=O)c1c(C)oc2cc(OC)c(OCc3oc4cc(OC)c(OCc5oc6cc(OC)c(OCc7oc8cc(OC)c(OS(=O)(=O)O)cc8c7C(=O)OCC)cc6c5C(=O)OCC)cc4c3C(=O)OCC)cc12
 |  |  |  | 0.6 µM |  |  | CC(C)C[C@H](NC(=O)[C@H](CC(=O)O)NC(=O)[C@H](CC(=O)O)NC(=O)[C@H](CCC(=O)O)NC(=O)[C@@H]1CCCN1C(=O)[C@H](Cc1ccc(OP(=O)(O)O)cc1)NC(=O)[C@H](CC(C)C)NC(=O)[C@H](CO)NC(=O)[C@H](CC(=O)O)NC(=O)[C@H](Cc1ccc(OP(=O)(O)O)cc1)NC(=O)[C@H](CCC(=O)O)NC(=O)[C@@H](NC(=O)[C@H](CCC(=O)O)NC(=O)[C@H](C)NC(=O)[C@@H]1CCCN1C(=O)[C@H](Cc1cnc[nH]1)NC(=O)[C@H](CCC(=O)O)NC(=O)[C@@H]1CCCN1C(=O)[C@H](CCCNC(=N)N)NC(=O)[C@@H](N)C(C)C)[C@@H](C)O)C(=O)O (H-VRPEHPAETE[pY]DSL[pY]PEDDL-OH)
43% | 5.8 µM | 5.89 µM | inactive |  |  |  | CCOC(=O)c1c(C)oc2cc(OC)c(OCc3oc4cc(OC)c(OCc5oc6cc(OCC)c(OS(=O)(=O)O)cc6c5C(=O)OCC)cc4c3C(=O)OCC)cc12
26% | 99 µM | 100 µM | inactive |  |  |  | CCOC(=O)c1c(C)oc2cc(OC)c(OCc3oc4cc(OC)c(OCc5oc6cc(OC(C)C)c(OS(=O)(=O)O)cc6c5C(=O)OCC)cc4c3C(=O)OCC)cc12
 |  |  |  |  | Active |  | N=C(N)NCCC[C@H](NC(=O)[C@@H]1CCCN1C(=O)[C@H](N)Cc1ccccc1)C(=O)CCl
 |  |  | inactive |  |  |  | CCOC(=O)c1c(C)oc2cc(OC)c(OCc3oc4cc(OC)c(OCc5oc6cc(OC)c(OCc7oc8cc(OC)c(OS(=O)(=O)C(C)(C)C)cc8c7C(=O)OCC)cc6c5C(=O)OCC)cc4c3C(=O)OCC)cc12
 |  |  |  |  |  | 2.7 µM | O=C(O)C1=C[C@H](O)[C@@H](OS(=O)(=O)O)[C@H](O[C@H]2[C@H](O)[C@@H](NS(=O)(=O)O)[C@@H](O[C@H]3[C@H](O)[C@@H](OS(=O)(=O)O)[C@H](O[C@H]4[C@H](O)[C@@H](NS(=O)(=O)O)[C@@H](O[C@H]5[C@H](O)[C@@H](OS(=O)(=O)O)[C@H](O[C@H]6[C@H](O)[C@@H](NS(=O)(=O)O)[C@@H](O[C@H]7[C@H](O)[C@@H](OS(=O)(=O)O)[C@H](O[C@H]8[C@H](O)[C@@H](NS(=O)(=O)O)[C@@H](O)O[C@@H]8COS(=O)(=O)O)O[C@H]7COS(=O)(=O)O)O[C@@H]6COS(=O)(=O)O)O[C@H]5COS(=O)(=O)O)O[C@@H]4COS(=O)(=O)O)O[C@H]3COS(=O)(=O)O)O[C@@H]2COS(=O)(=O)O)O1
39% | 2 µM | 2.04 µM | inactive |  |  |  | CCOC(=O)c1c(C)oc2cc(OC)c(OCc3oc4cc(OC)c(OCc5oc6cc(OC)c(OS(=O)(=O)O)cc6c5C(=O)OC)cc4c3C(=O)OCC)cc12
 | > 500 µM |  | inactive |  |  |  | CCOC(=O)c1c(COc2cc3c(C(=O)OCC)c(COc4cc5c(C(=O)O)c(C)oc5cc4OC)oc3cc2OC)oc2cc(OC)c(O)cc12

— ChEMBL document CHEMBL2396594, “Designing allosteric regulators of thrombin. Exosite 2 features multiple subsites that can be targeted by sulfated small molecules for inducing inhibition” (J Med Chem, 2013)
